The record followed here is ChEMBL document CHEMBL1123133, “1H-2-Benzopyran-1-one derivatives, microbial products with pharmacological activity. Conversion into orally active derivatives with antiinflammatory and antiulcer activities” (J Med Chem, 1985).

The subject of data set [1] is Rattus norvegicus. Briefly: Gastroprotective activity as % protection against stress ulcers in 5 rats after an oral dose of 12.5 mg/kg. It is filed as functional. In short, it runs like this:
(§1)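 Stress ulcer by restraint and water immersion: male Wistar rats (160–180 g), fasted 24 h, given test compound po or ip as HCl salt in aqueous glycerin/HCO-60 formulation (1/12/0.05 by weight). Vehicle-only controls. After 1 h, restrained in net cage and immersed in 21 °C water for 6 h. Percent ulcer inhibition calculated; five rats per dose.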

In data set [2] the test system is Rattus norvegicus. The data set is described as follows: Concentration 5a detected in blood of rat 1 hr after an oral dose of 200 mg/kg of the compound. Conditions: in vivo. It is filed as ADME, organism-based. Further details: dose 200 mg/kg, route oral. In short, it runs like this:
(§2)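 Male Wistar rats (120–160 g), 5–7 per group, fasted 24 h, given 200 mg/kg orally as aqueous HCl salt formulation (drug/glycerin/HCO-60 1/12/0.05 by weight). Jugular blood taken under ether at 1 or 3 h into citric acid; plasma deproteinized with ethanol (acetone for 5d) and analysed by C18 HPLC at 254 nm. Values recovery-corrected, mean of 6–7 rats.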

For data set [3], the system named is Rattus norvegicus. The data set is described as follows: Concentration 5a detected in blood of rat 3 hr after an oral dose of 200 mg/kg of the compound. It is filed as ADME, organism-based. Set-up: dose 200 mg/kg, route oral. Conditions: in vivo. In short, it runs like this: as §2
Data set [4] has as its system Rattus norvegicus. The data set is described as follows: Gastroprotective activity as % protection against stress ulcers in 5 rats after an oral dose of 100 mg/kg. It is filed as functional. In short, it runs like this: as §1
Data set [5] deals with Rattus norvegicus. Briefly: Gastroprotective activity as % protection against stress ulcers in 5 rats after an intraperitoneal dose of 25 mg/kg. It is filed as functional. In short, it runs like this: as §1
The nature of data set [6]: Solubility in phosphate buffer, tested as a HCl salt. It is filed as physicochemical. In short, it runs like this: (§3)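 HCl salts suspended in excess in water or 10 mM phosphate buffer pH 7.5, sonicated 10 min at 20 °C to saturation, centrifuged; supernatant quantified by HPLC.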
Data set [7] in a line: Lipid solubility measured as chloroform-water partition coefficient. It is filed as physicochemical. In short, it runs like this:
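Partition between chloroform and 10 mM phosphate buffer pH 7.5 (1:1 volume); drug at 1 mg/mL initially in aqueous phase, shaken 20 min at 20 °C, centrifuged, both phases quantified by HPLC. HCl salts used.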

Data set [8] concerns Rattus norvegicus. Briefly: Concentration 6a detected in blood of rat 1 hr after an oral dose of 200 mg/kg of the compound. It is filed as ADME, organism-based. Set-up: dose 200 mg/kg, route oral. To be noted: in vivo. The procedure, abridged:
as §2

The test system of data set [9] is Rattus norvegicus. Briefly: % recovery 1 and compound 6a from whole blood of 7 wistar rats after an oral dose of the compound. It is filed as ADME, organism-based. Conditions: in vivo.
Data set [10] relates to Rattus norvegicus. The data set is described as follows: Gastroprotective activity as % protection against stress ulcers in 5 rats after an oral dose of 25 mg/kg. It is filed as functional. In short, it runs like this:
as §1

Data set [11] is described as follows: Solubility in water, tested as a HCl salt. It is filed as physicochemical. To be noted: read-out: S. In short, it runs like this: as §3
Data set [12] concerns Rattus norvegicus. The data set is described as follows: Gastroprotective activity as % protection against stress ulcers in 5 rats after an intraperitoneal dose of 50 mg/kg. It is filed as functional. In short, it runs like this: as §1
For data set [13], the system named is Rattus norvegicus. The data set is described as follows: Gastroprotective activity as % protection against stress ulcers in 5 rats after an oral dose of 50 mg/kg. It is filed as functional. The procedure, abridged:
as §1

In data set [14] the test system is Rattus norvegicus. The data set is described as follows: Concentration 6a detected in blood of rat 3 hr after an oral dose of 200 mg/kg of the compound. Set-up: dose 200 mg/kg, route oral. It is filed as ADME, organism-based. Conditions: in vivo. The procedure, abridged:
as §2

Data set [15] relates to Rattus norvegicus. Briefly: Concentration 5e detected in blood of rat 3 hr after an oral dose of 200 mg/kg of the compound. Further details: dose 200 mg/kg, route oral. It is filed as ADME, organism-based. Conditions: in vivo. The procedure, abridged: as §2
Data set [16] concerns Rattus norvegicus. Briefly: Concentration 5e detected in blood of rat 1 hr after an oral dose of 200 mg/kg of the compound. It is filed as ADME, organism-based. Further details: dose 200 mg/kg, route oral. Conditions: in vivo. In short, it runs like this:
as §2

For data set [17], the system named is Rattus norvegicus. Briefly: Concentration 1 detected in blood of rat 3 hr after an oral dose of 200 mg/kg; ND is Not Detected. It is filed as ADME, organism-based. Set-up: dose 200 mg/kg, route oral. To be noted: in vivo. In short, it runs like this: as §2
Data set [18] has as its system Rattus norvegicus. Briefly: Concentration 6e detected in blood of rat 3 hr after an oral dose of 200 mg/kg of the compound. It is filed as ADME, organism-based. Further details: dose 200 mg/kg, route oral. To be noted: in vivo. The procedure, abridged:
as §2

Data set [19] deals with Rattus norvegicus. The data set is described as follows: % recovery of the compound, compound 1 and compound 6a from whole blood of 7 wistar rats after an oral dose of the compound. It is filed as ADME, organism-based. Conditions: in vivo.
Data set [20] has as its system Rattus norvegicus. The data set is described as follows: Concentration 1 detected in blood of rat 1 hr after an oral dose of 200 mg/kg; ND is Not Detected. It is filed as ADME, organism-based. Further details: dose 200 mg/kg, route oral. To be noted: in vivo. The procedure, abridged: as §2
The subject of data set [21] is Rattus norvegicus. Briefly: Concentration 6e detected in blood of rat 1 hr after an oral dose of 200 mg/kg of the compound. It is filed as ADME, organism-based. Further details: dose 200 mg/kg, route oral. Conditions: in vivo. In short, it runs like this:
as §2

The test system of data set [22] is Rattus norvegicus. The data set is described as follows: Concentration 1 detected in blood of rat 1 hr after an oral dose of 200 mg/kg; ND is Not Detected. It is filed as ADME, organism-based. Conditions: in vivo. Further details: dose 200 mg/kg, route oral. The procedure, abridged:
as §2

Data set [23] relates to Rattus norvegicus. Briefly: Concentration 1 detected in blood of rat 3 hr after an oral dose of 200 mg/kg; ND is Not Detected. Conditions: in vivo. It is filed as ADME, organism-based. Further details: dose 200 mg/kg, route oral. In short, it runs like this:
as §2

Data set [24] has as its system Rattus norvegicus. The data set is described as follows: Concentration 5f detected in blood of rat 3 hr after an oral dose of 200 mg/kg; ND is Not Detected. It is filed as ADME, organism-based. Further details: dose 200 mg/kg, route oral. To be noted: in vivo. The procedure, abridged:
as §2

The test system of data set [25] is Rattus norvegicus. The data set is described as follows: Concentration 5f detected in blood of rat 1 hr after an oral dose of 200 mg/kg of the compound; ND is Not Detected. It is filed as ADME, organism-based. Set-up: dose 200 mg/kg, route oral. Conditions: in vivo. The procedure, abridged:
as §2

Data set [26] has as its system Rattus norvegicus. The data set is described as follows: Concentration 6f detected in blood of rat 3 hr after an oral dose of 200 mg/kg; ND is Not Detected. It is filed as ADME, organism-based. Further details: dose 200 mg/kg, route oral. To be noted: in vivo. The procedure, abridged: as §2
In data set [27] the test system is Rattus norvegicus. The data set is described as follows: Concentration 6f detected in blood of rat 1 hr after an oral dose of 200 mg/kg; ND is Not Detected. It is filed as ADME, organism-based. Set-up: dose 200 mg/kg, route oral. To be noted: in vivo. In short, it runs like this:
as §2

Data set [28] deals with Rattus norvegicus. Briefly: Concentration 6d detected in blood of rat 1 hr after an oral dose of 200 mg/kg of the compound. It is filed as ADME, organism-based. Further details: dose 200 mg/kg, route oral. To be noted: in vivo. In short, it runs like this: as §2
Data set [29] concerns Rattus norvegicus. Briefly: Concentration 5d detected in blood of rat 1 hr after an oral dose of 200 mg/kg of the compound. It is filed as ADME, organism-based. Set-up: dose 200 mg/kg, route oral. To be noted: in vivo. The procedure, abridged: as §2
The test system of data set [30] is Rattus norvegicus. Briefly: Concentration 5d detected in blood of rat 3 hr after an oral dose of 200 mg/kg of the compound. It is filed as ADME, organism-based. Further details: dose 200 mg/kg, route oral. To be noted: in vivo. The procedure, abridged:
as §2

Data set [31] deals with Rattus norvegicus. Briefly: Concentration 6d detected in blood of rat 3 hr after an oral dose of 200 mg/kg of the compound. Set-up: dose 200 mg/kg, route oral. Conditions: in vivo. It is filed as ADME, organism-based. The procedure, abridged: as §2

On to `CNC1CC(=O)OC1C(O)C(=O)NC(CC(C)C)C1Cc2cccc(O)c2C(=O)O1` (centres undefined), for which the Protection in data set [1] was found to be 17%; in [4] it was 66%; in data set [5], 33%; in [10] it was 11%; in data set [12] it was 56%; in data set [13], 56%. For the same compound, the Concentration in data set [2] was found to be 3800 ng/mL; in [3], 1200 ng/mL; in data set [8], 3100 ng/mL; in data set [14], 1100 ng/mL. Moreover, the solubility in data set [6] is 990 µg/mL; in data set [11], 1500 µg/mL. In data set [7], this compound gave a P of 3750. This compound had a Recovery in [9] of 50%.

On to `CCCCCNC1CC(=O)OC1C(O)C(=O)NC(CC(C)C)C1Cc2cccc(O)c2C(=O)O1` (centres undefined), for which the Concentration in data set [15] is 800 ng/mL; in data set [16], 1200 ng/mL; in [17], “Not detected”; in data set [18] it was 600 ng/mL; in data set [20], “Not detected”; in [21], 800 ng/mL. Also, the Protection in [4] is listed as 56%; in [5], 56%; in data set [10], 44%; in [12], 44%; in [13], 33%. In addition, the solubility in data set [6] was 330 µg/mL; in data set [11] it was 7300 µg/mL. In data set [7], this compound yielded a P of 1900. The compound further had a Recovery in data set [19] of 50%.

Take `CCCCCCNC1CC(=O)OC1C(O)C(=O)NC(CC(C)C)C1Cc2cccc(O)c2C(=O)O1` (centres undefined): the Concentration entry in data set [22], in [23], in [24], in data set [25], in data set [26] and in data set [27] was “Not detected” each time. Also, the Protection in [4] worked out at 44%; in data set [5], 17%; in [10], 11%; in data set [12], 11%; in data set [13], 44%. Moreover, the solubility is 5 µg/mL in data set [6] and 1600 µg/mL in [11]. This compound also displayed a P in data set [7] of 3000. The compound further yielded a Recovery in data set [19] of 80%.

For `CCCCNC1CC(=O)OC1C(O)C(=O)NC(CC(C)C)C1Cc2cccc(O)c2C(=O)O1` (centres undefined), the Protection in data set [1] is listed as 17%; in data set [4], 89%; in data set [5], 44%; in [10] it was 33%; in [12], 89%; in [13], 66%. Also, the Concentration in data set [28] is 2000 ng/mL; in data set [29] it was 2300 ng/mL; in data set [17], “Not detected”; in data set [30], 2300 ng/mL; in data set [31] it was 1800 ng/mL. The solubility in [6] turned out to be 370 µg/mL; in data set [11], 100000 µg/mL. Besides, the P in [7] worked out at 1700. In data set [19], this compound showed a Recovery of 30%.
